Source: PubChem
TDP2 inh: human TDP2 enzyme inhibitors, primary screen, biochemical, epi absorbance, recombinant enzyme. inhibition, % at 12.8 µM. hit rate 0.34% among 370,000. AID 720702, 2013. Tyrosyl-DNA phosphodiesterase 2 (Homo sapiens), O95551. T5PNP hydrolysis, p-nitrophenol absorbance 415 nm;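 active means inhibition above the mean of all tested compounds plus 3 SD, set per campaign, cut at about 25% in these data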;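 further: 0% = DMSO with enzyme and 100% = buffer with substrate but no TDP2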
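Test system: human TDP2 enzyme; Input: 120 nM TDP2 per well; Buffer or medium: Mg2+-containing Tris-HCl buffer, pH 7.5; Reagent: 5 mM T5PNP; Dosing: 12.8 µM single point, 1% DMSO; Incubation: reaction 2 h, 37 °C; Detection: p-Nitrophenol epi absorbance; Read-out: % inhibition relative to enzyme-containing and enzyme-free wells; Replicates: single well per compound.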
LEDGF integ inh: blockers of LEDGF/p75-dependent integrase strand transfer – biochemical, TR-FRET, high throughput, primary screen | HIV-1 integrase (with human LEDGF/p75) | TR-FRET IN-LEDGF/p75 DNA integration, Eu/Cy5 | inhibition, % at 3.7 µM | hit rate 0.64% among 370,000;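 active means inhibition above the screen-wide mean plus 3 SD, cut at about 13% in these data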;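 further: signal is the Cy5 over europium emission ratio at 671 and 618 nm; 0% = plate median of compound wells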
UCH37 inh: inhibitors of human UCH37 deubiquitinase, primary screen, biochemical, Ub-AMC cleavage, fluorescence | Ubiquitin carboxyl-terminal hydrolase isozyme L5 (Homo sapiens), Q9Y5K5 | purified proteasome/UCH37 | inhibition, % (test concentration not listed) | hit rate 0.33% among 330,000 | AID 588478, 2011;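 active means mean inhibition over replicate wells above about 20%, limit read from the data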;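 further: 0% = compound-free wells with enzyme and 100% = wells lacking proteasome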
Target sequence (Q9Y5K5 whole entry, looked up): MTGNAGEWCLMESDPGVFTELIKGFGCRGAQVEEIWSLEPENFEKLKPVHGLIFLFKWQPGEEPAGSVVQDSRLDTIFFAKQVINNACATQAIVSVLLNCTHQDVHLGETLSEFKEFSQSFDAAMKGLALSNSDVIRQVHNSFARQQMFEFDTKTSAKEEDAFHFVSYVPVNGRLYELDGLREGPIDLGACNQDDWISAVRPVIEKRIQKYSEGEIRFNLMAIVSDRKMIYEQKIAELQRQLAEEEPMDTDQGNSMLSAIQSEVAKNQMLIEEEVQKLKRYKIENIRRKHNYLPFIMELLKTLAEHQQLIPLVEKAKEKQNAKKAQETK
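Assay system: Proteasome-bound UCH37. Buffer or medium: pH 7.4 Tris-HCl (50 mM) with ovalbumin, ATP-MgCl2, DTT. Incubation: 30 min preincubation with enzyme, 25 min cleavage at room temperature. Measured by: fluorescence, ex 355 nm, em 460 nm. Read-out basis: percent inhibition. Control set: wells without proteasome as full block, compound-free enzyme plus substrate as uninhibited.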
NSD2 HMT inh: NSD2 histone methyltransferase inhibitors, primary screen, biochemical, AlphaScreen, single concentration, set 2; inhibition, % at 12.5 µM; NSD2 peptide methylation, 120 min; hit rate 0.54% among 310,000; in the data active means inhibition above about 50%
Casp6 inh: human caspase-6 inhibitors, primary screen, biochemical, VEID-R110 fluorescence, single point, set 2. P55212. purified caspase-6, Z-VEID-R110 cleavage fluorescence. inhibition, % at 12.5 µM. hit rate 0.53% among 350,000;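 active means mean inhibition across replicates at least about 35%, with every replicate also reaching that limit, limit read from the data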;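 further: 0% = median of neutral control wells and 100% = no fluorescence left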
Alpha artifact: AlphaScreen signal interference with preloaded methylated product, dose response, artefact control for NSD2 inhibitor project, biochemical, cherry-picked samples; AlphaScreen artifact counterscreen, preloaded methylated H4 peptide; hit rate 9.4% among 1,500; shares compounds with NSD2 HMT inh; AID 1053174, 2014; AC35, µM (highest dose often 10 µM), for the others: at the highest dose activity change, negative = signal loss; call rule not given here
Starred values were filed as active, the others as inactive; . = not tested or not shown. Only some compounds are listed: those with a hit (about 1.3% of all), similar ones and a draw of the others.

SMILES | TDP2 inh | LEDGF integ inh | UCH37 inh | NSD2 HMT inh | Casp6 inh | Alpha artifact
O=C(N/N=C1\C/C(=N\NC(=O)c2ccncc2)c2ccccc21)c1ccncc1 | 19 | 2 | . | 108* | 90* | -2%
O=C(NNC(=O)c1ccccc1F)c1ccc2nc[nH]c2c1 | 6 | 2 | 3 | -5 | 3 | .
CCN(CC)CCNC(=O)Cc1nn(Cc2ccccc2)c(=O)c2ccccc12 | -4 | 4 | 6 | 51* | -3 | -2%
CC(=NN1C(=O)c2ccccc2NC1c1ccco1)c1ccccc1O (configuration not stated) | . | . | 0 | . | . | .
CN(C)c1ccc(NC2=C(Cl)C(=O)c3ccccc3C2=O)cc1 | 22 | 6 | 13 | 58* | 4 | 8.8µM*
COc1c(Cl)cc(Cl)cc1C=NNC(=O)c1nnn(-c2nonc2N)c1CN1CCC(C)CC1 | . | . | 2 | . | . | .
Clc1ccccc1C=Nc1cc(-c2ccccc2)nn1-c1ccccc1 | . | . | 6 | . | . | .
CN1CC2(Cc3c1ccc1ccccc31)C(=O)OC(C)(C)OC2=O | 2 | 1 | -221 | 87* | . | 1%
